In ChEMBL document CHEMBL4428081, “Selective AKR1C3 Inhibitors Potentiate Chemotherapeutic Activity in Multiple Acute Myeloid Leukemia (AML) Cell Lines” (ACS Med Chem Lett, 2016):
Active and inactive are the calls of the source. No cut-off for these calls is given here.

What was measured:
HL-60 [1] = assay: Cytotoxicity against human HL60 cells assessed as reduction in cell viability up to 100 uM at 72 hrs by MTS assay; type: functional, cell-based
Procedure, shortened: (§1)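 HL-60 human acute promyelocytic leukemia cells exposed to AKR1C3 inhibitor alone, with no chemotherapeutic, over a range up to 100 μM. Lower working range was 0.1–1 μM. Read-out was cell viability relative to untreated control.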

KG-1a [2] = assay: Cytotoxicity against human KG1a cells expressing AKR1C3 assessed as reduction in cell viability at >25 uM at 72 hrs by MTS assay; type: functional, cell-based
[3] = biological target: T1, Aldo-keto reductase family 1 member C3 (Homo sapiens) (UniProt P42330); assay: Inhibition of AKR1C3 in human HL60 cells assessed as potentiation of etoposide-induced cytotoxicity by measuring reduction in cell viability at 0.1 uM coincubated with etoposide at 1 uM after 72 hrs by MTS assay (reference value: 40%); type: cell-based
T1 sequence (whole entry): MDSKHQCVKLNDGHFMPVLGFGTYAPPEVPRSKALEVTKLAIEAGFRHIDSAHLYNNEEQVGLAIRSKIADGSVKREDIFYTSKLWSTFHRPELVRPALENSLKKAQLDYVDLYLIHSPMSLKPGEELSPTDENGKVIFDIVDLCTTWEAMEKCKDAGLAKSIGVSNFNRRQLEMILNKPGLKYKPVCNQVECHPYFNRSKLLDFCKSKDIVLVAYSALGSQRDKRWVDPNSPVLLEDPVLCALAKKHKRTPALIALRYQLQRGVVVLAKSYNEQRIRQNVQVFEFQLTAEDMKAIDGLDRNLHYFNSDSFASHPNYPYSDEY
Procedure, shortened: (§2)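 HL-60 or KG1a cells were coincubated with inhibitor and etoposide for 72 h, then cell viability was read. Values are mean ± SD (n = 6). Treatments were compared with control by two-tailed t test.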

[4] = biological target: T1, Aldo-keto reductase family 1 member C3 (Homo sapiens); assay: Inhibition of AKR1C3 in human HL60 cells assessed as potentiation of etoposide-induced cytotoxicity by measuring reduction in cell viability at 0.1 uM coincubated with etoposide at 0.5 uM after 72 hrs by MTS assay (reference value: 20%); type: cell-based; procedure, shortened: as §2
[5] = biological target: T1, Aldo-keto reductase family 1 member C3 (Homo sapiens); assay: Inhibition of AKR1C3 in human KG1a cells assessed as potentiation of etoposide-induced cytotoxicity by measuring reduction in cell viability at 0.1 uM coincubated with etoposide at 1 uM after 72 hrs by MTS assay; type: cell-based; procedure, shortened: as §2
[6] = biological target: T1, Aldo-keto reductase family 1 member C3 (Homo sapiens); assay: Inhibition of AKR1C3 in human HL60 cells assessed as potentiation of etoposide-induced cytotoxicity by measuring reduction in cell viability pre-treated with 0.1 to 1 uM compound for 24 hrs followed by 1 uM etoposide exposure for additional 72 hrs by MTS assay; type: cell-based
[7] = biological target: Aldo-keto reductase family 1 member C2 (Homo sapiens, UniProt P52895); assay: Inhibition of recombinant AKR1C2 (unknown origin) assessed as reduction in S-tetralol catalyzed oxidation in presence of NADPH by fluorescence assay
Chain of Aldo-keto reductase family 1 member C2 (P52895 whole entry): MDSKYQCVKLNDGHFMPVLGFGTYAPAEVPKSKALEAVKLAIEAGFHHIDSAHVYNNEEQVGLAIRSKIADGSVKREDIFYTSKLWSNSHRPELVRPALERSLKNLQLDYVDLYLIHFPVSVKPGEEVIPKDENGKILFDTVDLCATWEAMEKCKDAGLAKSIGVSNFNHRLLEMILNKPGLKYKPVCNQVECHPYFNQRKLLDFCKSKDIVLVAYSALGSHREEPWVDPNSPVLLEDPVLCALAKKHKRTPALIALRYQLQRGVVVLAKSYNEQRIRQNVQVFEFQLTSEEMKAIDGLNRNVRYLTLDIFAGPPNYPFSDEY

Homo sapiens = species: Homo sapiens; assay: Selectivity ratio of IC50 for recombinant AKR1C2 (unknown origin) to IC50 for recombinant AKR1C3 (unknown origin)
[8] = biological target: Aldo-keto reductase family 1 member C3 (Homo sapiens, UniProt P42330); assay: Inhibition of recombinant N-terminal His-tagged AKR1C3 (unknown origin) assessed as rate of change of pyridine nucleotide absorbance in presence of NADPH
HL-60 [9] = assay: Cytotoxicity against human HL60 cells assessed as reduction in cell viability at 50 uM at 72 hrs by MTS assay; type: functional, cell-based; procedure, shortened: as §1
HL-60 [10] = assay: Cytotoxicity against human HL60 cells assessed as reduction in cell viability at 0.1 to 1 uM at 72 hrs by MTS assay; type: functional; procedure, shortened: as §1
KG-1a [11] = assay: Cytotoxicity against human KG1a cells expressing AKR1C3 assessed as reduction in cell viability at 1 uM at 72 hrs by MTS assay; type: functional
HL-60 [12] = assay: Downregulation of AKR1C3 expression in human HL60 cells at 1 to 10 uM after 72 hrs by Western blot analysis; type: functional, cell-based
Procedure, shortened: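 KG1a and HL-60 cells were incubated with inhibitor at 1, 5 and 10 μM. AKR1C3 expression levels were determined after 48 h and 72 h incubation.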

| Structure (SMILES) | Activity (HL-60 [1]) | Activity (KG-1a [2]) | Activity [3] [%] | Activity [4] [%] | Activity [5] [%] | Activity [6] [%] | IC50 [7] [µM] | Ratio IC50 (Homo sapiens) | IC50 [8] [nM] | Activity (HL-60 [9]) | Activity (HL-60 [10]) [%] | Activity (KG-1a [11]) [%] | Activity (HL-60 [12]) |
| --- | --- | --- | --- | --- | --- | --- | --- | --- | --- | --- | --- | --- | --- |
| CC(C)=CCc1cc(/C=C/C(=O)O)ccc1NC(=O)CCc1ccccc1 | inactive | Active | 57 | 25 | 42 | 80 to 95 | – | – | – | – | – | – | – |
| CC(=O)O[C@]1(C(C)=O)CC[C@H]2[C@@H]3C[C@H](C)C4=CC(=O)CC[C@]4(C)[C@H]3CC[C@@]21C [MEDROXYPROGESTERONE ACETATE] | – | – | – | – | – | – | 3.98 | 0.66 | 2510 | – | – | – | – |
| CC(C)=CCc1ccc(/C=C/C(=O)O)cc1NC(=O)CCc1ccccc1 | – | – | 52 | 45 | 40 | 80 to 95 | – | – | – | Active | 8 | 20 | Active |
